Rpn11 inh = Rpn11 (human) deubiquitinase inhibition; AID 588493; inhibition, % at 20 µM; human 26S proteasome, Ub4-pepOG fluorescence polarization; 20S core pre-blocked with epoxomicin; O00487; actives 0.59% (n = 360,000);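 active = inhibition at 20 µM, scaled to each plate's controls, above about 33%, limit read from the data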
HNF4A DNA FP = change in binding of human HNF4 alpha to DNA. HNF4a-FITC DNA binding, fluorescence polarization, 1 h. activity change, % at 10 µM. actives 0.3% (n = 360,000). AID 1224865; in the data active = activity change above about 30%, passing the limit was not always enough
IDE act = boosts human insulin-degrading enzyme activity in HEK cells | P14735 | FAbeta-B cleavage, fluorescence polarization; 0% vehicle, 100% cell-free pure enzyme wells | activation, % at 5.96 µM | actives 0.073% (n = 340,000) | AID 493087;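 active = activation above the mean of all tested compounds plus 3 SD, set per screening campaign, cut at about 17% in these data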
TPT1 inhibitor = inhibitors of Candida albicans tRNA 2'-phosphotransferase TPT1; AID 1962; inhibition, % at 5 µM; recombinant caTPT1, FP RNA substrate dephosphorylation; actives 0.81% (n = 300,000);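 active = inhibition above the mean of all tested compounds plus 3 SD, set per screening campaign, cut at about 24% in these data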;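 also: plate controls were DMSO alone for no effect and ferristatin control at 100 nM for full effect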
CSN inh = CSN deneddylation inhibition | Q92905 | Purified CSN, SCF-Nedd8-OG deneddylation, fluorescence polarization | inhibition, % at 12.5 µM | actives 0.38% (n = 360,000) | AID 651999;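 active = pattern-corrected inhibition above about 35%, with an unprinted fluorescence ratio check between 0.5 and 1.5, limit read from the data, passing the limit was not always enough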;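 also: 0% = enzyme with substrate and 100% = substrate without enzyme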
Target sequence (Q92905 whole entry, looked up, one chain of several): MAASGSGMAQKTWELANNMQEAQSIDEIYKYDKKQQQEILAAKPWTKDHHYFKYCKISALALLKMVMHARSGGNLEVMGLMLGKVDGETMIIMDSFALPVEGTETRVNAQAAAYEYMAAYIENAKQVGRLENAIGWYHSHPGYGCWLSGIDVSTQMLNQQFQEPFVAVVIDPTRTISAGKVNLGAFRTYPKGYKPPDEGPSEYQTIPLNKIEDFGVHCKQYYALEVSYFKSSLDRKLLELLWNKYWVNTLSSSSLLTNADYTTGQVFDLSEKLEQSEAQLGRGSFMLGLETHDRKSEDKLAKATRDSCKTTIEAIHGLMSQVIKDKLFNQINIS
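Material: purified human Csn5 enzyme expressed in HEK293T cells / Medium: Tris buffer pH 7.5, NaCl, DTT, Tween-20, trehalose, ovalbumin / Compound dosing: 12.5 µM single point / Schedule: 90 min incubation of compound, enzyme and substrate at room temperature / Signal: fluorescence polarization of the substrate / Control set: no-enzyme wells high, enzyme-with-substrate wells low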
IDE inh = inhibits human insulin-degrading enzyme in HEK cells. actives 0.41% (n = 320,000). FAbetaB cleavage, fluorescence polarization. inhibition, % at 5.59 µM;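 active = percent inhibition above the average of all tested compounds plus 3 SD, set per screening campaign, cut at about 16% in these data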;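 also: IDE supplied by intact live HEK cells; FP after avidin binding of uncleaved biotin substrate so inhibition keeps polarization high; 0% = DMSO wells and 100% = 60 µM reference IDE inhibitor Ii1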
caTPT1 confirm = confirmation of Candida albicans TPT1 inhibitors. recombinant caTPT1, fluorescence polarization, RNase T1 coupled. inhibition, % at 5 µM. AID 2149. shares compounds with TPT1 inhibitor. actives 74% (n = 2,400);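 active = inhibition above the primary screen limit, the mean inhibition of all tested compounds plus 3 SD, cut at about 25% in these data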
RNase T1 counter = counter-screen for TPT1 inhibitors: inhibitors of Aspergillus oryzae RNase T1 | inhibition, % at 5 µM | RNase T1 cleavage, fluorescence polarization, 1536-well | actives 83% (n = 2,400) | shares compounds with TPT1 inhibitor | AID 2153;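 active = inhibition above the solvent-only control well mean plus 3 SD, limit set per screening run, cut at about 23% in these data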;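 also: plate controls were DMSO wells with enzyme for no effect and wells without RNase T1 for full effect; inhibitors block cleavage so intact labeled substrate keeps polarization high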
Target sequence (P00651 whole entry, looked up): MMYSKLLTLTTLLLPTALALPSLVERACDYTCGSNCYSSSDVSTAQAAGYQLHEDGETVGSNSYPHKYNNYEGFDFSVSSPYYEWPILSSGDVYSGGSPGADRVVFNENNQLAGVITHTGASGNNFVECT
Starred values were filed as active, the others as inactive. Hits are enriched below; roughly 1.7% of the tested compounds scored in any of these assays.

Oc1ccc(C[C@@H]2CNC(=S)N2CCc2cc(C(F)(F)F)cc(C(F)(F)F)c2)cc1 was read as Rpn11 inh 6, HNF4A DNA FP -8, IDE act 2, TPT1 inhibitor -4, CSN inh 1 and IDE inh 4.
Screening Nc1c(N(CCC2=CCCCC2)C(=O)c2ccc([N+](=O)[O-])o2)c(=O)[nH]c(=O)n1Cc1ccccc1 returned Rpn11 inh 39*, HNF4A DNA FP 8, IDE act -1, TPT1 inhibitor 9, CSN inh 2 and IDE inh 4.
Screening CCOCC(=O)Nc1nc2ccc(C)cc2s1 returned Rpn11 inh -4, HNF4A DNA FP -2, IDE act -7, TPT1 inhibitor -3, CSN inh -2 and IDE inh 7.
Screening CC(NS(=O)(=O)c1ccc([N+](=O)[O-])cc1)C(c1cccs1)N1CCOCC1 (stereo not given) returned Rpn11 inh 1, HNF4A DNA FP 0, IDE act 0, TPT1 inhibitor 36*, CSN inh -3, IDE inh 0, caTPT1 confirm 6 and RNase T1 counter 11.
`COc1ccc(Cn2c(-c3ccc(OC)cc3)nc3c(c(=O)c4ccccc4n3C)c2=O)cc1` gave TPT1 inhibitor -2 and IDE inh -11.
`CC(OC(=O)/C=C/c1cccc(Cl)c1)C(=O)NC1CCCCC1C` (stereo not given) gave Rpn11 inh 5, HNF4A DNA FP 0, IDE act 2, TPT1 inhibitor -3, CSN inh -1 and IDE inh -11.
For CN(C)CCCN(C(=O)COc1ccc(Cl)cc1)c1nc2ccc(F)cc2s1 the results were Rpn11 inh 2, HNF4A DNA FP 1, IDE act 18*, TPT1 inhibitor -2, CSN inh 15 and IDE inh 8.
For O=C(NCc1ccccc1)C(c1ccco1)N1CCN(c2ccccc2F)CC1 (stereo not given) the results were HNF4A DNA FP -2 and CSN inh -2.
`Cc1nn(-c2ccccc2)c(Cl)c1/C=C1\C(=O)N(C)C(=S)N1C` gave Rpn11 inh 1, HNF4A DNA FP 1, IDE act 1, TPT1 inhibitor 3, CSN inh 12 and IDE inh -3.
Screening CC(=O)Nc1ccc(S(=O)(=O)NCCC(=O)OCC(=O)c2cccc(Br)c2)cc1 returned Rpn11 inh 2, HNF4A DNA FP 1, IDE act -3 and CSN inh 1.
`O=C1/C(=C/c2ccc([N+](=O)[O-])cc2)Oc2cc(O)ccc21` gave Rpn11 inh 38, HNF4A DNA FP 6, IDE act 4 and CSN inh 7.
O=C1/C(=C/c2ccccn2)COc2ccccc21 was read as Rpn11 inh -2, HNF4A DNA FP -2, IDE act -1, TPT1 inhibitor 1, CSN inh 1 and IDE inh 2.
Cc1ccc(N/C=C2/Sc3ccccc3NC2=O)cc1 was read as HNF4A DNA FP 32, IDE act -6, TPT1 inhibitor 28*, CSN inh 15, IDE inh 3, caTPT1 confirm 47* and RNase T1 counter 53*.
Cc1ccc(CNC(=O)c2nnn(CC(=O)Nc3cccc(C)c3C)c2N)cc1 was read as Rpn11 inh 16, HNF4A DNA FP -3, IDE act 3, TPT1 inhibitor -1, CSN inh 36* and IDE inh -6.
Screening Cc1cc(C)n(Cc2ccc(C(=O)N/N=C/c3ccc(-c4ccc([N+](=O)[O-])cc4)o3)o2)n1 returned HNF4A DNA FP 49, IDE act 2, TPT1 inhibitor 76*, CSN inh 105, IDE inh -7, caTPT1 confirm 65* and RNase T1 counter 25*.
`O=C(O)Cn1cc(/C=c2/sc3nc4ccccc4n3c2=O)c2ccccc21` gave Rpn11 inh 37, HNF4A DNA FP 28, IDE act -2, TPT1 inhibitor 39*, CSN inh 5, IDE inh 6, caTPT1 confirm 28* and RNase T1 counter 37*.
Screening Cc1ccc2c(c1)S/C(=C\c1cccc[n+]1C)N2CCO returned Rpn11 inh 4, HNF4A DNA FP 6, IDE act 0, TPT1 inhibitor -1, CSN inh 0 and IDE inh 5.
For CCOC(=O)c1c(NC(=O)COC(=O)c2ccc(NC(=O)CC#N)cc2)sc(C(=O)NC)c1C the results were Rpn11 inh 29, HNF4A DNA FP -15, IDE act -2, CSN inh 40* and IDE inh -2.
Screening CC(C)(C)OC(=O)C[C@@H]1C/C=C\C[C@H](CC(=O)NCCO)C(=O)N2CCC[C@H]2COC1=O returned Rpn11 inh -4, HNF4A DNA FP -3, IDE act 3, CSN inh -1 and IDE inh -4.
Cc1nc(Nc2ccc(Cl)c(Cl)c2)sc1C(/C=C/c1ccc2c(c1)OCO2)=NNc1ccc([N+](=O)[O-])cc1[N+](=O)[O-] was read as Rpn11 inh 10, HNF4A DNA FP 0, IDE act 1 and CSN inh -3.
For COc1cc(/C=N/NC(=O)CC#N)cc(Br)c1O the results were Rpn11 inh 18, HNF4A DNA FP -2, IDE act 2, TPT1 inhibitor 27*, CSN inh 1, IDE inh 1, caTPT1 confirm 16 and RNase T1 counter 19.
COc1cccc(/C=C/C(=O)OCC(=O)NCCCc2ccccc2)c1OC was read as Rpn11 inh -2, HNF4A DNA FP -5, IDE act 1, CSN inh -7 and IDE inh 1.
`CCN1/C(=C\C(C)=O)Sc2ccc(OC)cc21` gave Rpn11 inh -1, HNF4A DNA FP -4, IDE act 3, TPT1 inhibitor 0, CSN inh 1 and IDE inh 1.
`CCOC(=O)C1(CC2CC2)CCN(Cc2ccc(C(=O)OC)cc2)CC1` gave Rpn11 inh -5, HNF4A DNA FP 6, IDE act 9, TPT1 inhibitor -4, CSN inh -2 and IDE inh 2.
`Cc1ccc(S(=O)(=O)N2CCOCC2)cc1NC(=O)Cn1c(=O)ccn(Cc2ccccc2)c1=O` gave Rpn11 inh -1, HNF4A DNA FP 1, IDE act 1 and CSN inh 1.
